According to PMC5367579 (International Journal of Nanomedicine, 2017):
Ends that are not written are not given here.

Key:
db/db mice [1] = experiment: Acute blood glucose lowering after single intraperitoneal dose in db/db mice; assay type: in vivo; conditions: 20 nmol/kg single intraperitoneal dose
How it was run: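 Male 10-week-old db/db mice (type 2 diabetic), six groups of eight, with blood glucose measured before treatment. A single intraperitoneal dose of 20 nmol/kg (dosed by peptide content) was given, diluted in sterile normal saline. Blood glucose was read at 0.5 h, then hourly from 1 to 15 h. Controls were saline (same volume), reference peptides at 20 nmol/kg, and peptide-free nanoparticle carrier at 42.1 μg/kg.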

db/db mice [2] = experiment: Chronic 12-week daily administration in db/db mice; assay type: in vivo; conditions: daily i.p. 12 weeks, 20 nmol/kg (SC 42.1 μg/kg), mean ± SEM, n=8
INS-1 cells [3] = experiment: Glucose uptake of INS-1 cells; assay type: cell-based; conditions: 10 nM SCD/peptides or 210 nM SeNPs/SC, KRBH buffer with 16.7 mM glucose, 20 min
[4] = cited from earlier work
INS-1 cells [5] = experiment: Insulin receptor beta subunit expression in INS-1 cells; assay type: cell-based; conditions: 10 nM SCD/peptides or 210 nM SeNPs/SC, 48 h, Western blot IR-β

Substance | hypoglycemic effect (db/db mice [1]) | CHOL (db/db mice [2]) [mmol/L] | Free fatty acid (db/db mice [2]) [mEq/L] | HDL-C (db/db mice [2]) [mmol/L] | LDL-C (db/db mice [2]) [mmol/L] | TG (db/db mice [2]) [mmol/L] | Water consumption (db/db mice [2]) [g/day] | Whole white fat (db/db mice [2]) [g] | glucose uptake (INS-1 cells [3]) [mM] | half-life ([4]; in vivo) | insulin receptor expression level vs PBS group (INS-1 cells [5]) [fold] | half-life of wild PACAP ([4]; abstract, comparator for SCD half-life, ref not given)
HSDAVFTDNYTRLRKQVAAKKYLQSIKNKRY-NH2 (C-terminus assumed) [BAY55-9837] | momentary hypoglycemic effect within 30 min | 2.55 ± 0.25 | 1.30±0.19 | 1.46 ± 0.20 | 0.63 ± 0.12 | 1.93 ± 0.14 | 27.2 ± 1.90 | 15.3 ± 1.28 | 1.44 | ~ 5 min | 1.25 | 
pituitary adenylate cyclase activating peptide [PACAP] |  |  |  |  |  |  |  |  |  |  |  | ~ 5 min
